Active and inactive are the calls of the source. The calls are words filed in the database; no cut-off is given here.
Key:
[1] = tested on: A2780; test: Potency index, ratio of parthenolide EC50 to compound EC50 for cell growth inhibition of human A2780 cells; assay type: functional
[2] = Cytotoxicity against human MIAPaCa2 cells assessed as cell growth inhibition after 3 days by presto blue dye based plate reader method; assay type: functional; details: MIA PaCa-2, 72 h
Procedure, shortened: (§1)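 Cells in DMEM high glucose/10% FBS (A2780 in RPMI/10% FBS), 4,000 per well, overnight, then 40 to 0.039 µM or vehicle, 24, 48, 72 h at 37°C, 5% CO2; PrestoBlue 15 min, fluorescence 560ex/590em; growth as 100×[(T−Tz)/(C−Tz)] per NCI algorithm.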

[3] = tested on: HeLa; test: Potency index, ratio of parthenolide IC50 to compound IC50 for cell growth inhibition of human HeLa cells; assay type: functional
[4] = tested on: SW480; test: Cytotoxicity against human SW480 cells assessed as cell growth inhibition after 3 days by presto blue dye based plate reader method; assay type: functional; details: SW480, 72 h
[5] = tested on: SW480; test: Potency index, ratio of parthenolide IC50 to compound IC50 for cell growth inhibition of human SW480 cells; assay type: functional
[6] = tested on: A2780; test: Cytotoxicity against human A2780 cells assessed as cell growth inhibition after 3 days by presto blue dye based plate reader method; assay type: functional; details: A2780, 72 h; procedure, shortened: as §1
[7] = tested on: SW480; test: Potency index, ratio of ibrutinib IC50 to compound IC50 for cell growth inhibition of human SW480 cells; assay type: functional
[8] = tested on: HeLa; test: Potency index, ratio of ibrutinib IC50 to compound IC50 for cell growth inhibition of human HeLa cells; assay type: functional
[9] = tested on: MIA PaCa-2; test: Potency index, ratio of parthenolide IC50 to compound IC50 for cell growth inhibition of human MIAPaCa2 cells; assay type: functional
[10] = tested on: HeLa; test: Cytotoxicity against human HeLa cells expressing GFP assessed as cell growth inhibition after 3 days by presto blue dye based plate reader method; assay type: functional; details: 72 h; procedure, shortened: as §1
[11] = tested on: MIA PaCa-2; test: Potency index, ratio of ibrutinib IC50 to compound IC50 for cell growth inhibition of human MIAPaCa2 cells; assay type: functional
[12] = tested on: A2780; test: Potency index, ratio of ibrutinib EC50 to compound EC50 for cell growth inhibition of human A2780 cells; assay type: functional
[13] = tested on: MDA-MB-231; test: Cytotoxicity against human MDA-MB-231 cells assessed as cell growth inhibition after 3 days by presto blue dye based plate reader method; assay type: functional; procedure, shortened: as §1
[14] = tested on: MDA-MB-231; test: Cytotoxicity against human MDA-MB-231 cells assessed as cell growth inhibition at 0.039 to 40 uM by presto blue dye based plate reader method; assay type: functional; details: TDE = time-dependent effect
[15] = tested on: Mus musculus; test: Downregulation of Mcl-1 in human A2780 cells xenografted in nude C57B6 mouse in presence of cisplatin by […]; assay type: functional, organism-based
[16] = tested on: A2780; test: Potentiation of cisplatin-induced growth inhibition of human A2780 cells assessed as combination index at 1 to 10 uM after 3 days; assay type: functional
Procedure, shortened: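 Combination index values derived from median effect plots and dose-effect curves of combined treatments.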

[17] = tested on: Mus musculus; test: Toxicity in nude C57B6 mouse orthotopic model of ovarian cancer xenografted with human A2780 cells assessed overt toxicity at 1 to 5 mg/kg administered ip 5 days a week for 4 weeks; assay type: organism-based; details: in vivo
[18] = target: T1, Inhibitor of nuclear factor kappa-B kinase subunit beta (Homo sapiens) (UniProt O14920); test: Inhibition of IKKbeta in human MDA-MB-231 cells assessed as reduction in IkappaBalpha phosphorylation by Western blot analysis; assay type: cell-based
T1 sequence (whole entry): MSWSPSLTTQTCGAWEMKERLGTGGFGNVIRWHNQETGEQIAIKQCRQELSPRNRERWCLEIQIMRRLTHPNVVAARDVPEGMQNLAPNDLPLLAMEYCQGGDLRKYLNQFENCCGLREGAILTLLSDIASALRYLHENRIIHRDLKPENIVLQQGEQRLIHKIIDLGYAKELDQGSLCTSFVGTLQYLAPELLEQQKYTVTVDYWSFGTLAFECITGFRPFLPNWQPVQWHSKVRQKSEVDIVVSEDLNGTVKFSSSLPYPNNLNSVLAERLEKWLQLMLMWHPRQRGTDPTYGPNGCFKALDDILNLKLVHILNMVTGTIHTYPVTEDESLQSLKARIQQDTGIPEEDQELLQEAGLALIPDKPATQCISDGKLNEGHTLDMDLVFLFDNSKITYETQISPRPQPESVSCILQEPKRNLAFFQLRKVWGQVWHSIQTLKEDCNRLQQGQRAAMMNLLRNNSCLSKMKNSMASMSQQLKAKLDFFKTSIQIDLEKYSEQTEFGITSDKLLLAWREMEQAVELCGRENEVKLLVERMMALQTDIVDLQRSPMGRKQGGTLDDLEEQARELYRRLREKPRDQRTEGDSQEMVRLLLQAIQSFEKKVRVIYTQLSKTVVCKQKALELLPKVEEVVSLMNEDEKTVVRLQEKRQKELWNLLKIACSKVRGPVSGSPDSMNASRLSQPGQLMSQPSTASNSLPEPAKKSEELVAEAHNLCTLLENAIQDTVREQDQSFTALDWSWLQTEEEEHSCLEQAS
Procedure, shortened: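 MDA-MB-231 cytoplasmic fractions: swelling 30 min on ice in HEPES/KCl/EDTA/DTT buffer with inhibitors, 1.25% NP-40, centrifuged; lysates on 4-20% gels, PVDF, anti-phospho-IκBα and anti-IκBα, tubulin or GAPDH loading control, ECL detection.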

[19] = tested on: A549; test: Inhibition of TNFalpha-induced IKKbeta-mediated NF-kappaB activity in human A549 cells at 10 uM after 2 hrs followed by TNFalpha addition for 7 hrs by ONE-Glo Luciferase reporter based luminescence assay; assay type: cell-based
Procedure, shortened: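 A549 luciferase cells grown 5 passages without TNFα then 2 passages with or without 5 ng/mL TNFα; 50,000 per well overnight; 10 µM compound 2 h; then 20 ng/mL TNFα 7 h; PrestoBlue 10 min (560ex/590em) viability; ONE-Glo 10 min, luminescence 1000 ms.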

[20] = tested on: A2780; test: Anticancer activity against human A2780 cells xenografted in nude C57B6 mouse orthotopic model of ovarian cancer assessed as tumor growth inhibition administered ip 5 days a week for 4 weeks; assay type: functional
Procedure, shortened: (§2)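 Nude mice injected with 2 million A2780 ovarian cancer cells; treatment began day 3 (7 groups). Arms: vehicle, 1, 2.5 or 5 mg/kg given 5 days/week to day 30; cisplatin 2 or 4 mg/kg on days 5, 9, 14, 21; or 2.5 mg/kg plus 2 mg/kg cisplatin. Day 30: mice sacrificed, tumors removed and weighed.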

[21] = tested on: HeLa; test: Induction of apoptosis in human HeLa cells assessed as PARP cleavage after 24 to 48 hrs by Western blot analysis; assay type: functional, cell-based
Procedure, shortened: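 Cells collected with media and trypsinized pellet combined, lysed in RIPA buffer (pH 8.0), 4-20% SDS-PAGE, Western blot with anti-PARP to detect cleavage; HeLa timepoint 48 h.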

[22] = target: T1, Inhibitor of nuclear factor kappa-B kinase subunit beta (Homo sapiens); test: Inhibition of IKKbeta in human MIAPaCa2 cells assessed as reduction in IkappaBalpha phosphorylation at 10 to 20 uM by Western blot analysis; assay type: cell-based; details: MIA PaCa-2
[23] = tested on: A2780; test: Anticancer activity against human A2780 cells xenografted in nude C57B6 mouse orthotopic model of ovarian cancer assessed as tumor growth inhibition at 2.5 mg/kg administered ip 5 days a week for 4 weeks in presence of 2 mg/kg of cisplatin; assay type: functional; procedure, shortened: as §2
[24] = tested on: A549; test: Inhibition of TNFalpha-induced IKKbeta-mediated NF-kappaB activity in human A549 cells at 10 uM after 2 hrs followed by TNFalpha addition for 3 hrs by ONE-Glo Luciferase reporter based luminescence assay; assay type: cell-based
[25] = target: serum albumin (Homo sapiens, UniProt P02768); test: Binding affinity to human serum albumin assessed as half life by HPLC analysis; assay type: ADME
[26] = tested on: HeLa; test: Anticlonogenic activity against human HeLa cells assessed as inhibition of colony formation after 2 to 7 days by crystal violet staining; assay type: functional, cell-based
Procedure, shortened: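 HeLa cells seeded at 500-1000 per well, grown 24 h, drug-treated 48 h at 37°C (DMSO control), then fresh medium for 7 days; methanol fixed 15 min, 0.1% crystal violet 30 min at room temperature, colonies over 50 cells counted.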

[27] = tested on: Mus musculus; test: Downregulation of Mcl-1 in human A2780 cells xenografted in nude C57B6 mouse by immunohistochemistry method; assay type: functional, organism-based
Procedure, shortened: (§3)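 A2780 tumors from the day-30 nude-mouse study: H&E staining to locate tumor areas, cores punched into a tissue microarray, sections stained with rabbit anti-p65 or anti-Mcl-1 via polymer detection, scored 0-3 by percentage of positive cells (3 = ≥67% positive).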

[28] = tested on: Mus musculus; test: Downregulation of NF-kappaB p65 in human A2780 cells xenografted in nude C57B6 mouse in presence of cisplatin by […]; assay type: functional, organism-based
[29] = tested on: A2780; test: Anticancer activity against human A2780 cells xenografted in nude C57B6 mouse orthotopic model of ovarian cancer assessed as tumor growth inhibition at 2.5 mg/kg administered ip 5 days a week for 4 weeks; assay type: functional; details: read-out: TGI; procedure, shortened: as §2
[30] = Inhibition of TNFalpha-induced IKKbeta-mediated NF-kappaB activity in human A549 cells after 2 hrs followed by TNFalpha addition for 3 hrs by ONE-Glo Luciferase reporter based luminescence assay; assay type: cell-based
Procedure, shortened: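 A549 NF-κB luciferase cells (hygromycin B-maintained), 50,000 per well overnight; compound 2 h, then 20 ng/mL TNFα 3 h; alamarBlue 3 h as seeding/viability control; ONE-Glo added, 10 min room temperature, luminescence at 1000 ms.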

[31] = tested on: SK-OV-3; test: Induction of apoptosis in human SKOV3 cells assessed as caspase 3/7 activation after 24 hrs in absence of cisplatin by Caspase Glo-3/7 luminescence assay; assay type: functional, cell-based
Procedure, shortened: (§4)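 SKOV3 at 3,000 cells per well, overnight; compound 24 h; alamarBlue 3 h with fluorescence 560ex/590em as viability read; Caspase-Glo 3/7 reagent, shaken 30 s, 1 h room temperature, luminescence at 1000 ms integration.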

[32] = tested on: SK-OV-3; test: Induction of apoptosis in human SKOV3 cells assessed as caspase 3/7 activation after 24 hrs in presence of cisplatin by Caspase Glo-3/7 luminescence assay; assay type: functional, cell-based; procedure, shortened: as §4
[33] = tested on: Mus musculus; test: Downregulation of NF-kappaB p65 in human A2780 cells xenografted in nude C57B6 mouse by immunohistochemistry method; assay type: functional, organism-based; procedure, shortened: as §3
[34] = tested on: A2780; test: Anticancer activity against human A2780 cells xenografted in nude C57B6 mouse orthotopic model of ovarian cancer assessed as tumor growth inhibition at 5 mg/kg administered ip 5 days a week for 4 weeks; assay type: functional; details: read-out: TGI; procedure, shortened: as §2

Chain of serum albumin (P02768 whole entry): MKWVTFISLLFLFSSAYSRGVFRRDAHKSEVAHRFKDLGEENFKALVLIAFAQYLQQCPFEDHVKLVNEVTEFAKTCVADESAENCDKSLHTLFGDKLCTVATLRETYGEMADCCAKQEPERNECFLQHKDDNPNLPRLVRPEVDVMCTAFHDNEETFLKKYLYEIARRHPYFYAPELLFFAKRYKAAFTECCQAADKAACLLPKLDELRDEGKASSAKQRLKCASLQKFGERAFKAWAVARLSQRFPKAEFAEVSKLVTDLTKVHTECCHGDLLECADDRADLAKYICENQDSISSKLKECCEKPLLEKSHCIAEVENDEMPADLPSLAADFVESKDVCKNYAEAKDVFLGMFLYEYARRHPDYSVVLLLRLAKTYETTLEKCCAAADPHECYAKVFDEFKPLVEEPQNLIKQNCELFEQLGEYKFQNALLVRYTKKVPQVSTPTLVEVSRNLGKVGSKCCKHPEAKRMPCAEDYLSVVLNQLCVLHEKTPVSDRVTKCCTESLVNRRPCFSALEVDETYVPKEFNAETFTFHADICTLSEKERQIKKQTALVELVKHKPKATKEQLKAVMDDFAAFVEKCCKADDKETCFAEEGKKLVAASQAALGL

C=C1CC2(OC1=O)C(=O)Nc1c(C)ccc(C)c12 (configuration not stated)
Ratio EC50 [1]: 13 | IC50 [2]: 0.9 µM | Ratio IC50 [3]: 2 | IC50 [4]: 1.2 µM | Ratio IC50 [5]: 2 | EC50 [6]: 1 µM | Ratio IC50 [7]: 5 | Ratio IC50 [8]: 5 | Ratio IC50 [9]: 2 | IC50 [10]: 3.2 µM | Ratio IC50 [11]: 5 | Ratio EC50 [12]: 20

C=C1CC2(OC1=O)C(=O)Nc1ccccc12 (configuration not stated)
Ratio EC50 [1]: 4 | growth inhibition (GI) [13]: Dose-dependent effect | growth inhibition (GI) [14]: tde | Activity [15]: Active | CI [16]: <1 | Activity [17]: Non-toxic | inhibition [18]: Active | inhibition [19]: 75% | TGI [20]: 10% | inhibition [20]: Dose-dependent effect | Activity [21]: Active | inhibition [22]: Active | TGI [23]: 65% | inhibition [24]: > 70% | EC50 [6]: 2.3 µM | half-life [25]: 4.83 h | inhibition [26]: Dose-dependent effect | Activity [27]: Active | Activity [28]: Active | inhibition in vivo at 2.5 mg/kg [29]: 21% | IC50 [30]: 4 µM | Activity [31]: Active | Activity [32]: Active | Activity [33]: Active | inhibition in vivo at 5 mg/kg [34]: 40%

— ChEMBL document CHEMBL3822425, “Isatin Derived Spirocyclic Analogues with α-Methylene-γ-butyrolactone as Anticancer Agents: A Structure-Activity Relationship Study” (J Med Chem, 2016)
